Measured values as given in ChEMBL document CHEMBL4038305, “Benzoxaborole Antimalarial Agents. Part 5. Lead Optimization of Novel Amide Pyrazinyloxy Benzoxaboroles and Identification of a Preclinical Candidate” (J Med Chem, 2017).

What was measured:
Plasmodium berghei [1] = assay: Antimalarial activity against Plasmodium berghei infected in Swiss Webster mouse assessed as mouse survival rate at 200 mg/kg administered once daily via oral gavage for 4 consecutive days beginning 1 hr after infection measured on day 16 post infection relative to control; type: functional
Summary of the method: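 P. berghei-infected erythrocytes taken from a previously infected mouse were injected intraperitoneally. Oral dosing, once daily for 4 consecutive days, began 1 h after infection, in polyethylene glycol 300/propylene glycol/water (55/25/20 by weight). Chloroquine at 30 mg/kg was the positive control, with a vehicle-only group. Percent survival was recorded daily from day 4 to day 20.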

Plasmodium berghei [2] = assay: Antimalarial activity against Plasmodium berghei infected in Swiss Webster mouse assessed as mouse survival rate at 11 mg/kg administered once daily via oral gavage for 4 consecutive days beginning 1 hr after infection measured on day 11 post infection relative to control; type: functional
Summary of the method: (§1)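 Mice given an intraperitoneal injection of P. berghei-infected erythrocytes taken from a previously infected animal. Oral dosing once daily for 4 consecutive days, starting 1 h after infection. Vehicle: polyethylene glycol 300/propylene glycol/water (weight ratio 55/25/20). Percent survival recorded daily from day 4 to day 20. Chloroquine 30 mg/kg and vehicle-only groups served as controls.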

Lymphocyte [3] = assay: Genotoxicity in human lymphocytes assessed as increase in frequency of micronucleated cells at 355.15 ug/mL after 3 hrs in absence of rat liver S9 fraction by micronucleus assay (reference value: 0.99%); type: toxicity, cell-based
Salmonella typhimurium [4] = assay: Genotoxicity in Salmonella typhimurium TA100 assessed as number of revertants per plate at 5 ug/plate in presence of rat liver S9 fraction by Ames test (reference value: 141 +/- 1); type: toxicity; conditions: salmonella enterica subsp. enterica serovar typhimurium
Rattus norvegicus = assay: Genotoxicity in rat assessed as change in polychromatic erythrocytes in bone marrow at 2000 mg/kg administered via oral gavage measured after 24 hrs post dose by micronucleus assay relative to control; type: toxicity, organism-based; conditions: in vivo
Plasmodium falciparum [5] = assay: Antimalarial activity against Plasmodium falciparum TM90C2A infected in human erythrocytes assessed as reduction in [3H]-hypoxanthine incorporation preincubated for 24 hrs followed by [3H]-hypoxanthine addition measured after 24 hrs by scintillation counting method; type: functional, cell-based
Escherichia coli [6] = assay: Genotoxicity in Escherichia coli WP2uvrA assessed as number of revertants per plate at 1500 ug/plate in absence of rat liver S9 fraction by Ames test (reference value: 45 +/- 9); type: toxicity
Escherichia coli [7] = assay: Genotoxicity in Escherichia coli WP2uvrA assessed as number of revertants per plate at 15 ug/plate in presence of rat liver S9 fraction by Ames test (reference value: 42 +/- 6); type: toxicity
Salmonella typhimurium [8] = assay: Genotoxicity in Salmonella typhimurium TA100 assessed as number of revertants per plate at 5 ug/plate in absence of rat liver S9 fraction by Ames test (reference value: 154 +/- 9); type: toxicity; conditions: salmonella enterica subsp. enterica serovar typhimurium
Lymphocyte [9] = assay: Genotoxicity in human lymphocytes assessed as increase in frequency of micronucleated cells at 355.15 ug/mL after 28 hrs in absence of rat liver S9 fraction by micronucleus assay (reference value: 0.74%); type: toxicity, cell-based
Salmonella typhimurium [10] = assay: Genotoxicity in Salmonella typhimurium TA100 assessed as number of revertants per plate at 500 ug/plate in absence of rat liver S9 fraction by Ames test (reference value: 154 +/- 9); type: toxicity; conditions: salmonella enterica subsp. enterica serovar typhimurium
Salmonella typhimurium [11] = assay: Genotoxicity in Salmonella typhimurium TA1537 assessed as number of revertants per plate at 1.5 ug/plate in presence of rat liver S9 fraction by Ames test (reference value: 11 +/- 4); type: toxicity; conditions: salmonella enterica subsp. enterica serovar typhimurium
[12] = Terminal half life in Beagle dog at 5 mg/kg, iv by HPLC/MS analysis; type: ADME, organism-based, Canis lupus familiaris; conditions: in vivo, read-out: beta t1/2 (converted)
Summary of the method: (§2)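 Female CD-1 mice, male SD rats or beagle dogs given 5 mg/kg by iv injection or oral gavage. Formulation was PEG300/propylene glycol/water 55/25/20, pH 6. Blood samples analysed by HPLC–MS/MS; parameters include AUC0-inf extrapolated to infinity and terminal half-life.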

Plasmodium falciparum [13] = assay: Antimalarial activity against intraerythrocytic stage of Plasmodium falciparum assessed as parasite reduction ratio at 10 times IC50 preincubated for 24 hrs followed by [3H]-hypoxanthine addition measured after 24 hrs by scintillation counting method; type: functional
Summary of the method: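 In vitro P. falciparum parasite reduction ratio assay run at 10×, 30× and 100× IC50. Derived parameters: lag phase (time to maximal killing), PRR (parasites killed per life cycle) and PCT99.9% (time to clear 99.9% of the initial parasite population).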

Salmonella typhimurium [14] = assay: Genotoxicity in Salmonella typhimurium TA98 assessed as number of revertants per plate at 5000 ug/plate in presence of rat liver S9 fraction by Ames test (reference value: 19 +/- 8); type: toxicity; conditions: salmonella enterica subsp. enterica serovar typhimurium
Salmonella typhimurium [15] = assay: Genotoxicity in Salmonella typhimurium TA1535 assessed as number of revertants per plate at 5 ug/plate in presence of rat liver S9 fraction by Ames test (reference value: 10); type: toxicity; conditions: salmonella enterica subsp. enterica serovar typhimurium
Salmonella typhimurium [16] = assay: Genotoxicity in Salmonella typhimurium TA98 assessed as number of revertants per plate at 5000 ug/plate in absence of rat liver S9 fraction by Ames test (reference value: 14 +/- 6); type: toxicity; conditions: salmonella enterica subsp. enterica serovar typhimurium
Salmonella typhimurium [17] = assay: Genotoxicity in Salmonella typhimurium TA1537 assessed as number of revertants per plate at 1500 ug/plate in presence of rat liver S9 fraction by Ames test (reference value: 11 +/- 4); type: toxicity; conditions: salmonella enterica subsp. enterica serovar typhimurium
[18] = Terminal half life in Beagle dog at 5 mg/kg, po via gavage by HPLC/MS analysis; type: ADME, organism-based, Canis lupus familiaris; conditions: in vivo, read-out: beta t1/2 (converted); summary of the method: as §2
Lymphocyte [19] = assay: Genotoxicity in human lymphocytes assessed as replication index at 80 ug/mL after 3 hrs in presence of rat liver S9 fraction by micronucleus assay relative to control; type: toxicity, cell-based; conditions: s9, 3 h
Summary of the method: (§3)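 Human lymphocytes exposed for 3 h with or without rat liver S9, or 28 h without S9, with 1% DMSO as vehicle control. Replication index = (binucleated + 2 × multinucleated cells)/total cells. Cytotoxicity (%) = 100 − (RI treated/RI vehicle) × 100.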

Salmonella typhimurium [20] = assay: Genotoxicity in Salmonella typhimurium TA1537 assessed as number of revertants per plate at 500 ug/plate in presence of rat liver S9 fraction by Ames test (reference value: 11 +/- 4); type: toxicity; conditions: salmonella enterica subsp. enterica serovar typhimurium
Salmonella typhimurium [21] = assay: Genotoxicity in Salmonella typhimurium TA98 assessed as number of revertants per plate at 1500 ug/plate in presence of rat liver S9 fraction by Ames test (reference value: 19 +/- 8); type: toxicity; conditions: salmonella enterica subsp. enterica serovar typhimurium
Lymphocyte [22] = assay: Genotoxicity in human lymphocytes assessed as replication index at 40 ug/mL after 28 hrs in absence of rat liver S9 fraction by micronucleus assay relative to control; type: toxicity, cell-based; summary of the method: as §3
Salmonella typhimurium [23] = assay: Genotoxicity in Salmonella typhimurium TA100 assessed as number of revertants per plate at 1500 ug/plate in absence of rat liver S9 fraction by Ames test (reference value: 154 +/- 9); type: toxicity; conditions: salmonella enterica subsp. enterica serovar typhimurium
Salmonella typhimurium [24] = assay: Genotoxicity in Salmonella typhimurium TA1535 assessed as number of revertants per plate at 5000 ug/plate in absence of rat liver S9 fraction by Ames test (reference value: 10 +/- 3); type: toxicity; conditions: salmonella enterica subsp. enterica serovar typhimurium
Plasmodium berghei [25] = assay: Antimalarial activity against Plasmodium berghei infected in Swiss Webster mouse assessed as mouse survival rate at 1 mg/kg administered once daily via oral gavage for 4 consecutive days beginning 1 hr after infection measured on day 8 post infection relative to control; type: functional; summary of the method: as §1
Plasmodium berghei [26] = assay: Antimalarial activity against Plasmodium berghei infected in Swiss Webster mouse assessed as mouse survival rate at 1 mg/kg administered once daily via oral gavage for 4 consecutive days beginning 1 hr after infection measured on day 4 post infection relative to control; type: functional; summary of the method: as §1

**Q.** For CCCC1(O)CN(C(=O)c2cnc(Oc3ccc4c(c3C)B(O)OC4)cn2)C1, which survival at 200 mg/kg (Plasmodium berghei [1]) is on record?
**A.** The survival at 200 mg/kg was 100%.

**Q.** Which survival at 11 mg/kg (Plasmodium berghei [2]) does the source give for Cc1c(Oc2cnc(C(=O)N3CC(O)(C(C)C)C3)cn2)ccc2c1B(O)OC2 here?
**A.** Its survival at 11 mg/kg is 20%.

**Q.** For Cc1c(Oc2cnc(C(=O)N3CC(C)(O)C3)cn2)ccc2c1B(O)OC2, which Activity (Lymphocyte [3]) is on record?
**A.** The Activity was 0.85%.

**Q.** And the Activity (Salmonella typhimurium [4])?
**A.** The Activity was 128.

**Q.** And the Activity (Rattus norvegicus)?
**A.** The Activity was -4%.

**Q.** And the IC50 (Plasmodium falciparum [5])?
**A.** Its IC50 is 0.064 µM.

**Q.** What about the Activity (Escherichia coli [6]) of the same compound?
**A.** Its Activity is 33.

**Q.** And the Activity (Escherichia coli [7])?
**A.** Its Activity is 50.

**Q.** And the Activity (Salmonella typhimurium [8])?
**A.** The Activity was 152.

**Q.** What about the Activity (Lymphocyte [9]) of the same compound?
**A.** The Activity was 0.95%.

**Q.** What about the Activity (Salmonella typhimurium [10]) of the same compound?
**A.** The Activity was 155.

**Q.** What about the Activity (Salmonella typhimurium [11]) of the same compound?
**A.** Its Activity is 12.

**Q.** And the half-life [12]?
**A.** Its half-life is 6.9 h.

**Q.** What about the “log(ratio)” value (Plasmodium falciparum [13]) of the same compound?
**A.** The value was 4.1.

**Q.** And the Activity (Salmonella typhimurium [14])?
**A.** Its Activity is 18.

**Q.** What about the Activity (Salmonella typhimurium [15]) of the same compound?
**A.** The Activity was 16.

**Q.** What about the Activity (Salmonella typhimurium [16]) of the same compound?
**A.** The Activity was 9.

**Q.** And the Activity (Salmonella typhimurium [17])?
**A.** Its Activity is 8.

**Q.** And the half-life [18]?
**A.** The half-life was 9.5 h.

**Q.** What about the Activity (Lymphocyte [19]) of the same compound?
**A.** Its Activity is 1%.

**Q.** And the Activity (Salmonella typhimurium [20])?
**A.** Its Activity is 17.

**Q.** What about the Activity (Salmonella typhimurium [21]) of the same compound?
**A.** The Activity was 15.

**Q.** What about the Activity (Lymphocyte [22]) of the same compound?
**A.** The Activity was 7%.

**Q.** And the Activity (Salmonella typhimurium [23])?
**A.** Its Activity is 133.

**Q.** What about the Activity (Salmonella typhimurium [24]) of the same compound?
**A.** Its Activity is 4.

**Q.** For Cc1c(Oc2cnc(C(=O)NC(C)CO)cn2)ccc2c1B(O)OC2 (configuration not stated), which survival at 1 mg/kg (Plasmodium berghei [25]) is on record?
**A.** The survival at 1 mg/kg was 0%.

**Q.** And the survival at 1 mg/kg (Plasmodium berghei [26])?
**A.** Its survival at 1 mg/kg is 100%.
